The list is not random: actives were taken first. Their share in the collection is about 3.1%.
PAFAH2 inh: PAFAH2 (human) inhibition. hit rate 0.99% among 340,000. recombinant PAFAH2, FP-rhodamine activity probe, fluorescence polarization. Q99487. inhibition, % at 3.39 µM;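 active = inhibition above the mean over all tested compounds plus 3 SD, cut at about 30% in these data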;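 also: inhibitors block probe labeling of enzyme so polarization drops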
Apaf-1 inh: human Apaf-1 inhibition. inhibition, % at 20 µM. O14727. hit rate 0.71% among 330,000. reconstituted apoptosome caspase-3 activity, DEVD-Rh110 fluorescence; active = inhibition of at least 40% at 20 µM
Target sequence (O14727 whole entry, looked up): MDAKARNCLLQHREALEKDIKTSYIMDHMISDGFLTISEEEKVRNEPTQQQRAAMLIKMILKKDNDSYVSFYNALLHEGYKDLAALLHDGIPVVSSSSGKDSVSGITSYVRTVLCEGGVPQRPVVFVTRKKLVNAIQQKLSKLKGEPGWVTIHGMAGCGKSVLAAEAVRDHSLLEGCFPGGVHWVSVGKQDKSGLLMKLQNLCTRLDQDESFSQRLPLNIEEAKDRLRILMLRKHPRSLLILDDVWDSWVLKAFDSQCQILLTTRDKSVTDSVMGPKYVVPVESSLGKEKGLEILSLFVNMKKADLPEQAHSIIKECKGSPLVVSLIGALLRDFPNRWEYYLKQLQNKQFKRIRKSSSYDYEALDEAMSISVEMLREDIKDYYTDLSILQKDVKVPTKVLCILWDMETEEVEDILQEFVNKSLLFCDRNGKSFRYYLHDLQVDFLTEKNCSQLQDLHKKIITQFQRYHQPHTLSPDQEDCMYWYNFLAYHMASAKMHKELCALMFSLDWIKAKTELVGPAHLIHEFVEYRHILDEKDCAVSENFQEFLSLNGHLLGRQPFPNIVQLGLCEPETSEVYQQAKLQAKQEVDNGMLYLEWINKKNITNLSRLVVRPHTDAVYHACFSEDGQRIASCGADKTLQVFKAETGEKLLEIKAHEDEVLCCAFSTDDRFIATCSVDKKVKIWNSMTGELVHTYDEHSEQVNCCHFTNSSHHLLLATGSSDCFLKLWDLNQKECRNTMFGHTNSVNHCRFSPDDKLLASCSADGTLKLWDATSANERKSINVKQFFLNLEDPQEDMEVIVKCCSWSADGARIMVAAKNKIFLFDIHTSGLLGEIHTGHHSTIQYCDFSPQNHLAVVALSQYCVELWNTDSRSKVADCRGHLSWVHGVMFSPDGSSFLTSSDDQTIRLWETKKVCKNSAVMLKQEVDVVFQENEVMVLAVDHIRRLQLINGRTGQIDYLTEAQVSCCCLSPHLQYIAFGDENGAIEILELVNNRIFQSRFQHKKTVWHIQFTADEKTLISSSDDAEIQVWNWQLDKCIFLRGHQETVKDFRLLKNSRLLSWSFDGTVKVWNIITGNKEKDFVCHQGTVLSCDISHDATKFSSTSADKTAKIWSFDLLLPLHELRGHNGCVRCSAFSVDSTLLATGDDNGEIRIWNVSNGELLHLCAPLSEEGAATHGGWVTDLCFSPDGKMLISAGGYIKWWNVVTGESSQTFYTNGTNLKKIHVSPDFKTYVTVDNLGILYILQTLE
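Material: biochemical Apaf-1 apoptosome reconstitution. Medium: Hepes buffer, pH 7.5. Also added: cytochrome c activation, bis-DEVD rhodamine 110 substrate. Timing: 30 min compound preincubation, 50 min activation, room temperature. Measured by: rhodamine 110 fluorescence at Ex 480/Em 540 nm.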
PAFAH1B2 inh: inhibitors of human PAFAH1B2. P68402. recombinant PAFAH1B2, FP-rhodamine activity probe, fluorescence polarization. inhibition, % at 3.39 µM. hit rate 1.2% among 340,000. AID 492953;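 active = inhibition above the mean of all tested compounds plus 3 SD, cut at about 24% in these data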
pPAFAH inh: pPAFAH (human) enzyme inhibition. recombinant pPAFAH, FP-rhodamine probe fluorescence polarization. inhibition, % at 3.39 µM. hit rate 1.5% among 330,000. AID 463082;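 active = inhibition above the mean inhibition across the screen plus 3 SD, cut at about 25% in these data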;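 also: inhibitors block binding of the rhodamine activity-based probe so polarization drops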
PAFAH1B3 inh: inhibitors of human PAFAH1B3; recombinant PAFAH1B3, FP-rhodamine probe, fluorescence polarization; inhibition, % at 3.39 µM; Q15102; hit rate 0.28% among 340,000;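 active = inhibition above the screen-wide average of all tested compounds plus 3 SD, cut at about 25% in these data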
A number is an active result.

C=CCn1c(O)c2ccc(C(=O)N=NC(=O)COc3ccc(OC)cc3)cc2c1O was read as PAFAH2 inh inactive, Apaf-1 inh inactive, PAFAH1B2 inh inactive, pPAFAH inh inactive and PAFAH1B3 inh inactive.
Screening CCOc1ccccc1C(=O)OCC(=O)Nc1ncc(C(F)(F)F)cc1Cl returned PAFAH2 inh inactive, Apaf-1 inh inactive, PAFAH1B2 inh inactive, pPAFAH inh 27 and PAFAH1B3 inh inactive.
`Nc1nc(-c2ccccc2)cs1` gave PAFAH2 inh inactive, Apaf-1 inh inactive, PAFAH1B2 inh 39, pPAFAH inh inactive and PAFAH1B3 inh inactive.
For COc1ccccc1CNC(=O)CN1c2cccc3cccc(c23)S1(=O)=O the results were PAFAH2 inh inactive, Apaf-1 inh inactive, PAFAH1B2 inh inactive, pPAFAH inh 31 and PAFAH1B3 inh inactive.
Screening CN(Cc1ccc(C(C)(C)C)cc1)C(=O)c1ccc2c(c1)OCO2 returned PAFAH2 inh inactive, Apaf-1 inh inactive, PAFAH1B2 inh inactive and PAFAH1B3 inh inactive.
Screening COc1cc(/C=C2\SC(=S)N(CCCCC(=O)O)C2=O)ccc1OS(=O)(=O)c1ccc(C)cc1 returned PAFAH2 inh inactive, Apaf-1 inh inactive, PAFAH1B2 inh 30.1, pPAFAH inh inactive and PAFAH1B3 inh inactive.
Screening COc1ccc(NC(=O)CN2C(=O)COc3ccc(S(=O)(=O)N4CCCCC4)cc32)c(OC)c1 returned PAFAH2 inh inactive, Apaf-1 inh inactive, PAFAH1B2 inh inactive, pPAFAH inh inactive and PAFAH1B3 inh inactive.
CC(=O)c1cccc(NC(=O)C2=CN3CCS(=O)(=O)N=C3C=C2)c1 was read as PAFAH2 inh inactive, Apaf-1 inh inactive, PAFAH1B2 inh inactive, pPAFAH inh inactive and PAFAH1B3 inh inactive.
For Cc1ccccc1OCC(=O)NC(C)c1ccccc1 (configuration not stated) the results were PAFAH2 inh inactive, PAFAH1B2 inh inactive and PAFAH1B3 inh inactive.
`O=c1c(Cc2ccc(Cl)cc2Cl)c(O)ccn1Cc1ccc(Cl)cc1` gave PAFAH2 inh inactive, Apaf-1 inh inactive, PAFAH1B2 inh 28, pPAFAH inh inactive and PAFAH1B3 inh inactive.
`COc1cc2c(cc1OC)CN(C(=O)/C=C/c1ccc(F)cc1)CC2` gave PAFAH2 inh inactive, Apaf-1 inh inactive, PAFAH1B2 inh inactive, pPAFAH inh inactive and PAFAH1B3 inh inactive.
For COc1ccc(CC(=O)OCC(=O)Nc2ccc(Cl)cn2)cc1 the results were PAFAH2 inh inactive, Apaf-1 inh inactive, PAFAH1B2 inh inactive, pPAFAH inh inactive and PAFAH1B3 inh inactive.
Screening CCOc1ccc(-c2ccc(/C=C3/C(=N)N4C=CSC4=NC3=O)o2)c([N+](=O)[O-])c1 returned PAFAH2 inh inactive, PAFAH1B2 inh inactive, pPAFAH inh inactive and PAFAH1B3 inh inactive.
Screening CCC1S/C(=N\S(=O)(=O)c2cccs2)N(C2CCCCC2)C1=O (configuration not stated) returned PAFAH2 inh inactive, Apaf-1 inh inactive, PAFAH1B2 inh 25.2, pPAFAH inh inactive and PAFAH1B3 inh inactive.
COc1ccc(C(=O)OCC(=O)c2ccc(Br)s2)c(OC)c1 was read as PAFAH2 inh 30.3, Apaf-1 inh inactive, PAFAH1B2 inh inactive, pPAFAH inh inactive and PAFAH1B3 inh inactive.
For O=C(O)COc1ccccc1-c1nc(-c2ccccc2)c(-c2ccccc2)[nH]1 the results were PAFAH2 inh inactive, Apaf-1 inh inactive, PAFAH1B2 inh 36, pPAFAH inh inactive and PAFAH1B3 inh inactive.
`C[C@H]1CN([C@@H](C)CO)C(=O)c2cc(NS(=O)(=O)c3ccc(Cl)cc3)ccc2O[C@@H]1CN(C)CC1CCCCC1` gave PAFAH2 inh inactive, Apaf-1 inh inactive, PAFAH1B2 inh inactive, pPAFAH inh inactive and PAFAH1B3 inh inactive.
`O=C(COC(=O)Cc1ccsc1)NCc1ccc(Cl)cc1` gave PAFAH2 inh inactive, Apaf-1 inh inactive, PAFAH1B2 inh inactive, pPAFAH inh inactive and PAFAH1B3 inh inactive.
Screening CCOc1ccc2nc(SCC(=O)Nc3ccc4[nH]c(=O)[nH]c4c3)[nH]c2c1 returned PAFAH2 inh inactive, Apaf-1 inh inactive, PAFAH1B2 inh inactive, pPAFAH inh inactive and PAFAH1B3 inh inactive.
Screening O=C(CCc1c[nH]c2ccccc12)NCCc1ccc(Cl)cc1 returned PAFAH2 inh inactive, Apaf-1 inh inactive, PAFAH1B2 inh 28.4, pPAFAH inh inactive and PAFAH1B3 inh inactive.
For CCOC(=O)c1ncn2c1[C@@H]1CCNC1C(=O)c1cc(OC)ccc1-2 (some centres not stated) the results were PAFAH2 inh inactive, Apaf-1 inh inactive, PAFAH1B2 inh inactive, pPAFAH inh inactive and PAFAH1B3 inh inactive.
Screening CCC(C)C(CO)NCCCn1cnc(C(=O)Nc2ccc(C)c(C)c2)n1 (configuration not stated) returned PAFAH2 inh inactive, PAFAH1B2 inh inactive and PAFAH1B3 inh inactive.
`COc1ccc(C=O)c(OCc2cn(CC(=O)c3ccc(O)cc3)nn2)c1` gave PAFAH2 inh inactive, PAFAH1B2 inh inactive and PAFAH1B3 inh inactive.
For CC(=O)Nc1ccccc1OC(C)C(=O)NC(C)c1ccc(F)cc1 (configuration not stated) the results were PAFAH2 inh inactive, Apaf-1 inh inactive, PAFAH1B2 inh inactive, pPAFAH inh inactive and PAFAH1B3 inh inactive.
`Cc1ccccc1-c1nc2sc(-c3ccccc3)cc2c(=O)o1` gave PAFAH2 inh 66.4, Apaf-1 inh inactive, PAFAH1B2 inh inactive, pPAFAH inh inactive and PAFAH1B3 inh inactive.
CCCC(=O)Nc1ccc2c(c1)nc(CCN1CCCCC1)n2C was read as PAFAH2 inh inactive, Apaf-1 inh inactive, PAFAH1B2 inh inactive, pPAFAH inh inactive and PAFAH1B3 inh inactive.
For Cc1ccc(NC(=O)COC(=O)CC2CCCC2)cc1Cl the results were PAFAH2 inh 68, Apaf-1 inh inactive, PAFAH1B2 inh inactive, pPAFAH inh inactive and PAFAH1B3 inh inactive.
For Cc1ccc2cc(CCNS(=O)(=O)c3ccc(Br)cc3)c(=O)[nH]c2c1C the results were PAFAH2 inh inactive, Apaf-1 inh inactive, PAFAH1B2 inh 30, pPAFAH inh inactive and PAFAH1B3 inh inactive.
Screening CC(=O)c1ccc(NC(=S)Nc2cccc3ccccc23)cc1 returned PAFAH2 inh inactive, Apaf-1 inh 44.6, PAFAH1B2 inh inactive, pPAFAH inh inactive and PAFAH1B3 inh inactive.
COc1cc(/C=C2/C(=O)N(c3ccc(Br)cc3)N=C2C)cc([N+](=O)[O-])c1O was read as Apaf-1 inh inactive and pPAFAH inh inactive.

High-throughput results from PubChem BioAssay.
